Source: PubChem BioAssay (several laboratories)
Hits are enriched below; roughly 1.8% of the tested compounds scored in any of these assays.
MT1-MMP act inh: inhibitors of human MT1-MMP activation; AID 651647; HT1080 RFP-PRO-GFP cells, GFP/RFP ratio fluorescence, overnight; percent of plate control window, DMSO zero; hit rate 0.061% among 360,000; GFP/RFP ratio change, % at 20 µM; P50281;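 active = GFP/RFP ratio change of at least 30% with cell ATP level not reduced by more than half and red fluorescence within 50% of control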
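Compound: 20 µM single dose, 1% DMSO / System: HT1080 RFP-PRO-GFP cells / Controls: DMSO and RFP-L50D-GFP cell wells / Read-out basis: GFP/RFP fluorescence ratio / Schedule: overnight compound exposure at 37 °C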
TbMetRS inhib: Trypanosoma brucei MetRS inhibition | hit rate 0.4% among 360,000 | inhibition, % at 11.9 µM | purified T. brucei MetRS, ATP depletion, Kinase-Glo luminescence;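 active = inhibition above a per-plate cutoff of the control wells' mean inhibition plus 3 SD, cut at about 5.5% in these data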;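 also: 0% = DMSO wells median and 100% = median of wells with control inhibitor compound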
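Test system: purified T. brucei MetRS enzyme. Also added: ATP, methionine and E. coli bulk tRNA substrates. Compound: 11.9 µM single point. Schedule: 15 min enzyme-compound preincubation, 2 h reaction, 10 min detection, 25 °C. Signal: luciferase luminescence of residual ATP, Kinase-Glo. Evaluation: percent inhibition versus plate control medians. Controls: DMSO wells, low control.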
iPSC survival up: hiPSC single-cell survival enhancement; ATPlite luminescence; 100% = ROCK inhibitor wells, 0% = DMSO; survival enhancement, % at 20 µM; hit rate 0.044% among 360,000; in the data active = survival enhancement above about 18%;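 also: cells exposed to compounds for 16 hours before the ATP read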
PREPL inh: inhibitors of human prolyl oligopeptidase-like enzyme PREPL | Q4J6C6 | recombinant PREPL, fluorescence polarization activity-based probe | inhibition, % at 5.96 µM | hit rate 0.68% among 320,000 | AID 2751;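 also: 0% = enzyme with DMSO and 100% = wells lacking enzyme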
Target sequence (Q4J6C6 whole entry, looked up): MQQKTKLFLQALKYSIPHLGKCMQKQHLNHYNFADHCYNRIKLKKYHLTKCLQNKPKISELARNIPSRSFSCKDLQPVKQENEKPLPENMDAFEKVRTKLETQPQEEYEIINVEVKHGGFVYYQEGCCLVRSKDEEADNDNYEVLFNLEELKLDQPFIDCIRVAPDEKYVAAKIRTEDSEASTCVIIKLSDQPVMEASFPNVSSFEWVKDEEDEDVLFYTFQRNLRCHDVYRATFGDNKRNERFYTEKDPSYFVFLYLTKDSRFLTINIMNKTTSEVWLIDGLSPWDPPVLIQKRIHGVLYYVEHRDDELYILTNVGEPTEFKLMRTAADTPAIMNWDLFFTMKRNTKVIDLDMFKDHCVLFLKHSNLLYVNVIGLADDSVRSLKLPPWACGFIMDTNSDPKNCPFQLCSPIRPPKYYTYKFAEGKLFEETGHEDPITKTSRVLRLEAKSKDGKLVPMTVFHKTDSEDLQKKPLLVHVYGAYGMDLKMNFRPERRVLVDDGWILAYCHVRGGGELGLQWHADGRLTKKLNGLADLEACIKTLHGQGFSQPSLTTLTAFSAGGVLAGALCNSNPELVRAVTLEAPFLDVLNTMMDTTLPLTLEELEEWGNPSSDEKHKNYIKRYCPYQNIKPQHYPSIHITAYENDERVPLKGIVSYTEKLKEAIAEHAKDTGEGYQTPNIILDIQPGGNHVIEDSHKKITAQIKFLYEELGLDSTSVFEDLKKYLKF
SKN-1 inh: C. elegans SKN-1 inhibition | hit rate 0.49% among 360,000 | inhibition, % at 21.8 µM | C. elegans VP596 Pgst-4::GFP/RFP ratio, acrylamide-induced, 24 h;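 active = interference check ratio from 0.5 to 1.5 plus GFP to RFP signal ratio inhibition reaching or exceeding a fixed threshold, cut at about 30% in these data, passing the limit was not always enough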
eLon inh: inhibitors of E. coli Lon protease; P0A9M0; purified E. coli Lon protease, fluorescence polarization; inhibition, % at 7.94 µM; hit rate 0.42% among 360,000; in the data active = inhibition above about 13%, passing the limit was not always enough;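 also: 0% = enzyme with probe and DMSO and 100% = no enzyme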
PREPL inh cf: confirmation of human PREPL enzyme inhibitors. shares compounds with PREPL inh. recombinant PREPL, fluorescence polarization activity probe. inhibition, % at 5.96 µM. hit rate 67% among 2,000. AID 2803;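 also: 0% = protein with DMSO and 100% = wells lacking protein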
Starred values were filed as active, the others as inactive; · = no result given. Rule as the data show it, unless noted: active = inhibition above about 43%; inactive = the rest.

SMILES	MT1-MMP act inh	TbMetRS inhib	iPSC survival up	PREPL inh	SKN-1 inh	eLon inh	PREPL inh cf
CCC(CO)Oc1cc(NCc2ccncc2)c2ncn(C(C)C)c2c1 (centres undefined)	4	0	2	3	3	-9	·
Cc1cccc(C2CC(c3ccc(Cl)cc3)Nc3nc(N)nn32)c1 (centres undefined)	0	-1	0	52*	12	-4	52*
CN(CC(=O)Nc1ccccc1Cl)C(=O)c1cccc(S(=O)(=O)N2CCN(c3ccccc3)CC2)c1	-4	0	1	·	14	4	·
Cc1ccsc1C(=O)Nc1ccc(F)c([N+](=O)[O-])c1	-1	0	2	45*	15	-1	38
C#CCOCCOCCOCCNc1nc(N2CCN(C(=O)[C@H](CCCCN)n3cc([C@@H](N)C(C)CC)nn3)CC2)nc(N2CCN(C(=O)[C@H](Cc3cc4ccccc4[nH]3)n3cc([C@@H](N)C(C)CC)nn3)CC2)n1 (some centres undefined)	0	0	0	57*	-10	-4	53*
Cc1cc(C)[n+]2[nH]c(N)c(N=Nc3ccccc3)c2n1	2	0	-1	17	0	1	·
Brc1ccc(C=Nc2ccc(Nc3ccccc3)cc2)s1	49*	-1	2	99*	-1	-11	13
CC(C)N1C(=O)C(=O)N(CC(=O)N2CCc3ccccc32)C1=O	-3	0	0	-2	12	-6	·
c1ccc(-c2ncc(-c3ccn[nH]3)s2)cc1	1	0	-3	-3	34	-3	·
COc1ccc(NC(=O)Nc2cccc3c2O[C@@H](CN(C)CC2CCCCC2)[C@@H](C)CN([C@H](C)CO)C3=O)cc1	2	0	-4	57*	-3	3	51*
CCC(CO)Oc1cc(NCc2ccc(F)cc2)c2ncn(C(C)C)c2c1 (centres undefined)	-4	0	4	50*	26	-5	14
Cc1nc(-c2ccc(O)c(O)c2)cs1	5	-1	-4	46*	-3	0	2
O=C1CCCN1CCC1CCCCN1Cc1nc(-c2cnccn2)no1 (centres undefined)	-6	0	0	13	-11	11	·
Cc1oc(-c2ccccc2F)nc1CS(=O)(=O)CC(=O)NCc1ccccc1Cl	9	1	2	-19	11	2	·
COc1c(O)ccc(/C=C(\C#N)c2nc3ccccc3[nH]2)c1[N+](=O)[O-]	3	1	-1	56*	8	-41	16
Cc1ccc(C2CC(c3ccccc3C)n3nc(N)nc3N2)cc1 (centres undefined)	1	0	-2	47*	-5	-3	48*
COC(=O)c1cc(Br)c(=O)n(Cc2ccco2)c1	0	-1	-3	8	-8	-2	·
CC(=O)c1ccc2c(c1)N(Cc1ccc3ccccc3c1)C(=O)C(C)S2 (centres undefined)	-5	0	0	·	-13	5	·
O=C(NC(=S)Nc1cccc([N+](=O)[O-])c1)C1CCCC1	-5	0	0	13	2	4	·
O=C(C1CCN(c2ncnc3c2nc2n3CCCCC2)CC1)N1CCN(c2cccc(Cl)c2)CC1	-1	0	0	49*	-19	-6	47*
CCn1c(O)c(/C=N/N=C/c2ccccc2)c2ccc(C3=NNC(=O)CC3)cc21	-12	0	4	72*	-66	-79	65*
COc1ccccc1C(=O)NC1CCN(C(=O)Nc2ccc(C)cc2)CC1	2	0	-1	-3	2	8	·
